Laboratory results: ChEMBL document CHEMBL1131263, “Substituted tetrahydropyrrolo[2,1-b]oxazol-5(6H)-ones and tetrahydropyrrolo[2,1-b]thiazol-5(6H)-ones as hypoglycemic agents” (1998)

What was measured:
[1] = lowest concentration at which glucose utilized was greater than or equal to 140% of control value tested in a glucose utilization L6 myocyte in vitro assay; format: functional, Rattus norvegicus
In short: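 Differentiated rat L6 myotubes (day 11 or 13 after plating) exposed 20 h to compound in serum-free DMEM with 15 mM glucose and 1% final DMSO. Tested in quadruplicate at 3, 10, 30, 100, 300 µM. Glucose left in the medium read by glucose oxidase. Value is the lowest concentration giving at least 40% more utilization than control.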

[2] = tested on: Mus musculus; assay: In vivo lowering of blood glucose levels in diabetic obese ob/ob mice, measuring postprandial blood glucose level on day 3 after 2 hours at 300 uM/kg oral dose; format: functional
In short: (§1)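 Adult male C57BL ob/ob mice, fed, grouped (6/group) and matched for blood glucose on day 0; mice under 150 mg/dL excluded. Oral dosing in the morning on days 1-3, vehicle 0.5% CMC with 0.2% Tween-80. Significance versus vehicle.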

[3] = tested on: Mus musculus; assay: In vivo lowering of blood glucose levels in diabetic obese ob/ob mice by measuring postprandial blood glucose level on day 3 after 4 hours at 300 uM/kg oral dose; format: functional; in short: as §1
[4] = tested on: Mus musculus; assay: In vivo lowering of blood glucose levels in diabetic obese ob/ob mice by measuring postprandial blood glucose level on day 3 after 8 hours at 300 uM/kg oral dose; format: functional; in short: as §1
[5] = tested on: Mus musculus; assay: compound was tested in vivo for lower blood glucose levels in diabetic obese ob/ob mice by measuring postprandial blood glucose level on day1 after 4 hours at 300 uM/kg oral dose *p < 0.05; format: functional; in short: as §1
[6] = tested on: Mus musculus; assay: In vivo lowering of blood glucose levels in diabetic obese ob/ob mice, measuring postprandial blood glucose level on day1 after 2 hours at 300 uM/kg oral dose; format: functional; in short: as §1
[7] = tested on: Mus musculus; assay: compound was tested in vivo for lower blood glucose levels in diabetic obese ob/ob mice by measuring postprandial blood glucose level on day 3 after 2 hours at 200 uM/kg oral dose; format: functional; in short: as §1
[8] = tested on: Mus musculus; assay: compound was tested in vivo for lower blood glucose levels in diabetic obese ob/ob mice by measuring postprandial blood glucose level on day 3 after 4 hours at 200 uM/kg oral dose; format: functional; in short: as §1
[9] = tested on: Mus musculus; assay: compound was tested in vivo for lower blood glucose levels in diabetic obese ob/ob mice by measuring postprandial blood glucose level on day 3 after 8 hours at 200 uM/kg oral dose; format: functional; in short: as §1
[10] = tested on: Mus musculus; assay: compound was tested in vivo for lower blood glucose levels in diabetic obese ob/ob mice by measuring postprandial blood glucose level on day1 after 2 hours at 200 uM/kg oral dose; format: functional; in short: as §1
[11] = tested on: Mus musculus; assay: compound was tested in vivo for lower blood glucose levels in diabetic obese ob/ob mice by measuring postprandial blood glucose level on day1 after 4 hours at 200 uM/kg oral dose; format: functional; in short: as §1
[12] = compound was tested in vivo for lower blood glucose levels in diabetic obese ob/ob mice by measuring postprandial blood glucose level on day1 after 2 hours at 15.86 uM/kg oral dose.; format: functional, Mus musculus; in short: as §1
[13] = compound was tested in vivo for lower blood glucose levels in diabetic obese ob/ob mice by measuring postprandial blood glucose level on day1 after 4 hours at 15.86 uM/kg oral dose.; format: functional, Mus musculus; in short: as §1
[14] = tested on: Mus musculus; assay: In vivo lowering of blood glucose levels in diabetic obese ob/ob mice by measuring postprandial blood glucose level on day1 after 4 hours at 300 uM/kg oral dose; format: functional; in short: as §1

Compound: OCc1cc(-c2ccc(C(F)(F)F)cc2)no1
- Lowest effective concentration for glucose utilization ≥140% of control [1]: 100 µM
- Efficacy [2]: 6%
- Efficacy [3]: 48%
- Efficacy [4]: 50%
- Efficacy [5]: 52%
- Efficacy [6]: 14%

Compound: O=C1CC[C@]2(c3ccc(Cl)cc3)O[C@H](COc3ccc(Cl)cc3)CN12
- Lowest effective concentration for glucose utilization ≥140% of control [1]: 30 µM
- Efficacy [7]: 14%
- Efficacy [8]: -15%
- Efficacy [9]: -26%
- Efficacy [10]: 31%
- Efficacy [11]: 46%

Compound: CC(C)C(N)C(=O)NC(C(=O)O)C(O)[C@H]1CN2C(=O)C[C@@H]2O1 (stereo not given in full)
- Efficacy [12]: 63%
- Efficacy [13]: 63%
- Lowest effective concentration for glucose utilization ≥140% of control [1]: 10 µM

Compound: O=C1C[C@@H]2O[C@@H](CO)CN12
- Lowest effective concentration for glucose utilization ≥140% of control [1]: 30 µM
- Efficacy [7]: 53%
- Efficacy [8]: 23%
- Efficacy [9]: 44%
- Efficacy [10]: 66%
- Efficacy [11]: 86%

Compound: O=C1CC[C@]2(c3ccc(Oc4ccccc4)cc3)O[C@H](COc3ccc(Cl)cc3)CN12
- Lowest effective concentration for glucose utilization ≥140% of control [1]: 10 µM
- Efficacy [2]: 2%
- Efficacy [3]: -25%
- Efficacy [4]: -3%
- Efficacy [6]: -29%
- Efficacy [14]: -6%

Compound: O=C1CC[C@]2(c3ccc(Cl)cc3)S[C@@H](COc3ccc(Cl)cc3)CN12
- Lowest effective concentration for glucose utilization ≥140% of control [1]: 10 µM
- Efficacy [2]: 44%
- Efficacy [3]: 48%
- Efficacy [4]: 35%
- Efficacy [6]: 9%
- Efficacy [14]: 3%

Compound: O=C1CC[C@]2(c3ccc4ccccc4c3)O[C@H](COc3ccc(Cl)cc3)CN12
- Lowest effective concentration for glucose utilization ≥140% of control [1]: 30 µM
- Efficacy [2]: 49%
- Efficacy [3]: 62%
- Efficacy [4]: 39%
- Efficacy [6]: 21%
- Efficacy [14]: 37%

Compound: CS(=O)(=O)N1C[C@H](COc2ccc(Cl)cc2)O[C@@H]1c1ccc(Cl)cc1
- Lowest effective concentration for glucose utilization ≥140% of control [1]: 100 µM
- Efficacy [2]: 35%
- Efficacy [3]: 59%
- Efficacy [4]: 29%
- Efficacy [6]: -12%
- Efficacy [14]: -4%
